# High-throughput results: PubChem BioAssay, The Scripps Research Institute Molecular Screening Center
# TCR-CD3 inh = inhibitors of human TCR-CD3 interaction, primary screen, biochemical, fluorescence, TAMRA-labeled TCR probe | 360,000 compounds, 0.37% hits | inhibition, % at 9.4 µM | T-cell receptor (TCR); in the data active means inhibition above about 19%;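 further: recombinant mutant TCR 2C K166C tagged with TAMRA read by polarization; 0% = receptor in buffer alone and 100% = receptor with positive control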
# TDP2 absorb = human TDP2 enzyme inhibitors, primary screen, biochemical, epi absorbance, recombinant enzyme | Tyrosyl-DNA phosphodiesterase 2 (Homo sapiens), O95551 | T5PNP hydrolysis, p-nitrophenol absorbance 415 nm | inhibition, % at 12.8 µM | 370,000 compounds, 0.34% hits;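 active means inhibition above the mean of all tested compounds plus 3 SD, set per campaign, cut at about 25% in these data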;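 further: 0% = DMSO with enzyme and 100% = buffer with substrate but no TDP2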
#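 Assay system: Recombinant human TDP2 | Quantity: 120 nM TDP2 per well | Incubation: 2 h at 37 °C | Signal: Epi absorbance | Evaluation: Percent inhibition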
# ABHD4 inh = ABHD4 inhibitors, primary screen, biochemical, fluorescence polarization, mouse; purified mABHD4, FP-Rh probe fluorescence polarization; 370,000 compounds, 0.54% hits; AID 720543, 2013; inhibition, % at 8.92 µM; (Lyso)-N-acylphosphatidylethanolamine lipase (Mus musculus), Q8VD66;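 active means inhibition exceeding the mean over every tested compound plus 3 SD, cut at about 30% in these data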;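 further: 0% = plate median of compound wells and 100% = S159A mutant with DMSO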
# Target sequence (Q8VD66 whole entry, looked up): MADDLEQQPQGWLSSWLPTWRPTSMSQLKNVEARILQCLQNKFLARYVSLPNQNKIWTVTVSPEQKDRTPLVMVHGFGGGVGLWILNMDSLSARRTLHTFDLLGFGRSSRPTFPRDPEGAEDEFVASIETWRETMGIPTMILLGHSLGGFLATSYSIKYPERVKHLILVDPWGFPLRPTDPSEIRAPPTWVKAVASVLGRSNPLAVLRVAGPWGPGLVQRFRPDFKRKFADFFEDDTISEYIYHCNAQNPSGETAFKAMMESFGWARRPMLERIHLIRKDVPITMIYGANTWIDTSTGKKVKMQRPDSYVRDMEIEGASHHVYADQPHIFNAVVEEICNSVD
#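 Test system: mouse ABHD4 enzyme, wild type. Reagent: FP-Rh fluorescent activity-based probe, added after compound pre-incubation. Timing: pre-incubation 45 min, probe exposure 60 min, at 25 °C. Technique: FP readout, ex 525 nm / em 598 nm. Benchmarks: high control S159A mutant with DMSO, low control median of compound wells.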
# PAD4 FP inh = human PAD4 inhibitors, primary screen, biochemical, fluorescence polarization, 1536-well format; inhibition, % at 6.36 µM; 330,000 compounds, 0.41% hits; Protein-arginine deiminase type-4 (Homo sapiens), Q9UM07; recombinant PAD4, RCA probe fluorescence polarization;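 active means percent inhibition above a cutoff equal to the mean of all tested compounds plus 3 SD, cut at about 15% in these data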;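 further: 0% = PAD4 with RCA probe and DMSO and 100% = probe without PAD4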
# SIAE inh = human SIAE inhibitors, primary screen, biochemical, fluorescence polarization, FP-Rh probe, 1536-well HTS; Sialate O-acetylesterase (Homo sapiens), Q9HAT2; SIAE FP-Rh probe binding; inhibition, % at 9.66 µM; 370,000 compounds, 0.69% hits;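 active means inhibition above a cutoff: mean of compounds within the control limits plus 3 SD of those, cut at about 17% in these data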;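 further: 0% = plate median of compound wells and 100% = probe without SIAE protein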
# HTRA1 inh = HTRA1 serine protease inhibitors, primary screen, biochemical, fluorescence polarization, HTS; AID 504803, 2011; Q92743; 340,000 compounds, 0.5% hits; recombinant HTRA1, FP-rhodamine activity-based probe; inhibition, % at 5.96 µM; in the data active means inhibition above about 36%;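 further: 0% = enzyme with DMSO and 100% = wells lacking enzyme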
# SIAE inh conf = human SIAE inhibitors, retest, confirmation, biochemical, fluorescence polarization, FP-Rh probe, triplicate; shares compounds with SIAE inh; SIAE FP-Rh activity-based probe; AID 1117263, 2014; 2,300 compounds, 13% hits; inhibition, % at 9.66 µM;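 active means mean inhibition of the replicates above the hit cutoff set in the primary screen, cut at about 17% in these data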;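 further: 0% = SIAE with DMSO and probe and 100% = probe without SIAE; inhibitors lower polarization as more probe stays unbound to SIAE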
# * hit, by the source's call; / = no result given. Compounds with a hit are over-represented: about 2% of the library has one in this group of screens.
SMILES,TCR-CD3 inh,TDP2 absorb,ABHD4 inh,PAD4 FP inh,SIAE inh,HTRA1 inh,SIAE inh conf
O=C(Nc1ccccc1Oc1ccccc1)c1cc([N+](=O)[O-])ccc1Cl,-3,0,-11,4,6,-13,/
Cc1cc2cc(CNC(=O)Cc3ccc([N+](=O)[O-])cc3)ccc2n1C,5,11,2,9,-1,29,/
CC(CNC(=O)CN1C(=O)NC2(CCOc3ccccc32)C1=O)c1ccccc1 (centres undefined),5,9,6,-5,82*,-3,-2
CC(=O)c1ccc(OCc2nnn(CC(=O)NS(=O)(=O)Cc3ccccc3)c2-c2ccccc2)cc1,7,8,1,/,3,/,/
CCCCCC(=O)Nc1ccc2oc(-c3cncc(Br)c3)nc2c1,4,-3,-2,-6,36*,-5,-5
CCOc1cccc(C(c2c(C)n(C)n(-c3ccccc3)c2=O)c2c(C)n(C)n(-c3ccccc3)c2=O)c1OC,7,3,-5,-5,-2,-3,/
COc1cc(C2c3c([nH]c(=O)[nH]c3=O)Nc3ccc4ccccc4c32)ccc1O (centres undefined),4,4,15,1,30*,8,37*
COC(=O)c1cc2c(-c3ccccc3)c(C)c3ccccn3c-2c1C(=O)OC,-2,-2,10,-3,-1,21,/
O=C(O)/C=C/c1cn(Cc2ccccc2)nc1-c1ccccc1,2,2,-3,0,19*,3,2
Cc1cccc(/C=C/C(=O)c2ccc(NC3=NCCCS3)cc2)c1,-3,4,-5,-7,53*,-38,2
CCc1cc(/C(Cc2ccc3ccccc3n2)=N\O)c(O)cc1O,6,1,2,-6,61*,25,40*
COc1cc(SC)ccc1C(=O)Nc1cccc(C2OCCCO2)c1,-9,-7,3,2,-4,-7,/
CCN(CC(=O)Nc1ccc(NC(C)=O)cc1)C(=O)c1cccc2ccccc12,0,4,2,-2,18*,-2,5
COc1cc2cc(C(=O)N/N=C/c3ccccc3Cl)[nH]c2cc1OC,2,4,16,-7,27*,10,5
Cc1ccccc1CN1CCN(Cc2ccc3cccc(F)c3n2)CC1CCO (centres undefined),-2,-2,-3,0,-1,1,/
CC(=O)NNS(=O)(=O)c1scc(S(=O)(=O)c2ccc(Cl)cc2)c1C,1,2,1,3,0,-3,/
COc1ccc(-n2c(Cc3cccn3C)nnc2SCC(=O)Nc2nccs2)cc1,0,6,0,-3,17*,7,3
O=C(NNc1c(F)c(F)cc(F)c1F)c1ccc(Cl)nc1,-5,4,8,3,3,2,/
Nc1[nH]c(C(=O)c2ccc(Cl)cc2)c(-c2ccc(Br)cc2)c1C(=O)NCCc1c[nH]c2ccccc12,1,6,13,/,2,/,/
COc1ccc(Nc2nc(NCc3ccco3)nc(N/N=C/c3ccc(O)cc3)n2)cc1,4,-3,8,3,29*,17,3
Cc1ccc(NC(=O)CC2SC(=O)N(c3ccccc3)C2=O)cc1 (centres undefined),-18,7,-4,-7,5,4,/
CCOC(=O)CCC(=O)N1CCOCCN(C(=O)CCC(=O)OCC)CCOCC1,8,-2,4,-1,19*,0,6
CCCNC(=O)C1(C)CCN(Cc2ccc(OCc3ccccc3)cc2)C1 (centres undefined),-10,-2,-1,/,0,/,/
CSc1nnc([C@@H](NC(=O)OC(C)(C)C)C(C)C)o1,7,-5,-5,1,18*,6,9
